# Reference: ChEMBL document CHEMBL1157150, “Synthesis, structure and antibacterial activity of novel 1-(5-substituted-3-substituted-4,5-dihydropyrazol-1-yl)ethanone oxime ester derivatives” (Bioorg Med Chem, 2008)
# The source made the active and inactive calls. The rule behind the calls is not given here.
# Assays:
# Pseudomonas fluorescens = test: Antibacterial activity against Pseudomonas fluorescens ATCC 13525; type: functional
# [1] = Inhibition of Escherichia coli DNA gyrase supercoiling activity
# Pseudomonas aeruginosa = test: Antibacterial activity against Pseudomonas aeruginosa ATCC 13525; type: functional, organism-based
# How it was run: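 Broth microdilution in MH medium with an inoculum of about 10⁵ cfu/mL. Compounds were serially diluted from a DMSO stock and incubated 24 h at 37 °C. MIC was read visually, then confirmed colorimetrically: MTT (2 mg/mL in PBS, pH 7.4) was added for 4–5 h at room temperature, the dye was extracted with isopropanol/5% 1 mol/L HCl for 12 h, and OD was read at 550 nm.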
# Bacillus subtilis = test: microbe, parasite or virus in culture; type: functional; conditions: ATCC 6633
# Escherichia coli = test: Antibacterial activity against Escherichia coli ATCC 35218; type: functional
# Staphylococcus aureus = test: Antibacterial activity against Staphylococcus aureus ATCC 6538; type: functional
MIC (Pseudomonas fluorescens),IC50 [1],MIC (Bacillus subtilis),MIC (Escherichia coli),MIC (Staphylococcus aureus),SMILES,Activity (Pseudomonas aeruginosa)
1.56 µg/mL,8 µg/mL,1.56 µg/mL,3.12 µg/mL,3.12 µg/mL,C/C(=N/OC(=O)c1ccco1)N1N=C(c2ccc(Cl)cc2Cl)CC1c1ccc(C(F)(F)F)cc1 (configuration not stated),Active
6.25 µg/mL,1 µg/mL,3.12 µg/mL,1.56 µg/mL,1.56 µg/mL,C/C(=N/OC(=O)c1ccco1)N1N=C(c2ccc(Cl)cc2Cl)CC1c1ccccc1F (configuration not stated),Active
